The values below come from the RNAGym collection of RNA variant scans (doi:10.1101/gad.245936.114).

Fewer inactive variants are shown than the library holds. Some results are limits rather than exact numbers.

The labels stand for the following.
B1: tRNA (parent)
chain: CUCUCGGUAGCCAAGUUGGUUUAAGGCGCAAGACUUUAAUUUAUCACUACGAAAUCUUGAGAUCGGGCGUUCGACUCGCCCCCGGGAGAUUUUUUCCUCGAGCAA

Variants of B1 are the subject of the series. Briefly: nonsense suppression (GFP-seq) (ratio to wild type); higher = more function; SUP4oc tRNA, yeast GFP reporter sort-seq. In a few lines: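 Yeast were grown in raffinose/galactose medium with 80 mg/L adenine, each strain bearing a genome-integrated ochre-suppressor tRNA variant from a ~3% random-mutation library, a galactose-driven GFP ochre reporter, and RFP. After sorting into GFP/RFP bins, every bin was sequenced on an Illumina platform at phred ≥30. The GFPSEQ value, a measure of nonsense suppression, is the weighted bin median GFP/RFP relative to the unmutated parent tRNA, using each variant's estimated cell share per bin as the weight. Only variants with ≥100 reads and ≥30 cells were included.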
Turning to CUCUCGGUAGCCAAGUUGGUAUAAGGCGCAAGACUUUAAUUUAUCACUACGAAAUCUUGAGAUCGGGCGUUCGACUCGGCCCCGGGAGAUUUUUUCCUCGAGCAA [U21A C79G], the nonsense suppression was not above 0.026. CUCUCGGUAGCCAAGUUGGUAUAAGGCGCAAGACUUUAAUUUAUCACUACGAAAUCUUGAGAUCGGGCGUUCGACUCGUCCCCGGGAGAUUUUUUCCUCGAGCAA [U21A C79U]: the nonsense suppression was 0.444.

Regarding CUCUCGGUAGCCAAGUUGGUAUAAGGCGCAAGACUUUAAUUUAUCACUACGAACUCUUGAAAUCGGGCGUUCGACUCGCCCCCGGGAGAUUUUUUCCUCGAGCAA [U21A A54C G61A], the nonsense suppression came out at 0.215.

With CUCUCGGUAGCCAAGUUGGUCUAAGGCGCAAGACUUUAAUUUAUCACUACGAACUCUUGAGAGCGGGCGUUCGACUCGCCCUCGGGAGAUUUUUUCCUCGAGCAA [U21C A54C U63G C82U], the nonsense suppression is not above 0.026. The result for CUCUCGGUAGCCAAGUUGGUCUAAGGCGCAAGACUUUAAUUUAUCACUACGAAAUCUUGAGAUCGGGCGUUCGACUCGCCCCCGGGAGAUUUUUUCCUCGAGCAA [U21C] reads 0.954. As for CUCUCGGUAGCCAAGUUGGUAUAAGGCGCAAGACUUUAAUUUAUCACUACGAAAUCUUGAGAUCGGGCGUUCGACUCGCCCCCGGGAGAUUUUUUCCUCGAGCAA [U21A], the nonsense suppression stood at 1.02. In the case of CUCUCGGUAGCCAAGUUGGGUUAAGGCGCAAGACUUUAAUUUAUCACUACGAAAUCUUGAGAGCGGGCGUUCGACUCGCCCCCGGGAGAUUUUUUCCUCGAGCAA [U20G U63G] it was 0.495. CUCUCGGUAGCCAAGUUGGGUUAAGGCGCAAGACUUUAAUUUAUCACUACGAAAUCUUGAGAACGGGCGUUCGACUCGCCCCCGGGAGAUUUUUUCCUCGAGCAA [U20G U63A]: the nonsense suppression turned out to be 1.06. In the case of CUCUCGGUAGCCAAGUUGGUAUAAGGCGCAAGACUUUAAUUUAUCACUACGAAACCUUGAGAUCGGGCGUUCGACUCGUCCCCGGGAGAUUUUUUCCUCGAGCAA [U21A U55C C79U] it was not above 0.026; in that of CUCUCGGUAGCCAAGUUGGUAUAAGGCGCAAGACUUUAAUUUAUCACUACGAAAUCUUGAUAUCGGGCGUUCGACUCGCCCCCGGGAGAUUUUUUCCUCGAGCAA [U21A G61U], 0.791. Regarding CUCUCGGUAGCCAAGUUGGUCUAGGGCGCAAGACUUUAAUUUAUCACUACGAAAUCUUGAGAUCGGGCGUUCGACUCGCCCCCGGGAGAUUUUUUCCUCGAGCAA [U21C A24G], the nonsense suppression is 0.0906.

Take CUCUCGGUAGCCAAGUUGGUCUAUGGCGCAAGACUUUAAUUUAUCACUACGAAAUCUUGAGAUCGGGCGUUCGACUCGCCCCCGGGAGAUUUUUUCCUCGAGCAA [U21C A24U]: the nonsense suppression amounted to 0.194. In the case of CUCUCGGUAGCCAAGUUGGUAUAAGGCGCAGGACUUUAAUUUAUCACUACGAAAUCUUGAGAUCGGGCGUUCGACUCGCCCCCGGGAGAUUUUUUCCUCGAGCAA [U21A A31G], the nonsense suppression came to 1.16. Take CUCUCGGUAGCCAAGUUGGUCUAAGGCGCAGGACUUUAAUUUAUCACUACGAAAUCUUGAGAUCGGGCGUUCGACUCGCCCCCGGGAGAUUUUUUCCUCGAGCAA [U21C A31G]: the nonsense suppression turned out to be 1. The result for CUCUCGGUAGCCAAGUUGGUAUAAGGCGAAAGACUUUAAUUUAUCACUACGAAAUCUUGAGAUCGGGCGUUCGACUCGUCCCCGGGAGAUUUUUUCCUCGAGCAA [U21A C29A C79U] reads not above 0.026; that for CUCUCGGUAGCCAAGUUGGUCUAAGGCGCAAGACUUUAAUUUAUCACUACGAAAUCUUGAGAUCGGGCGUUCGACUCGCCCUCGGGAGAUUUUUUCCUCGAGCAA [U21C C82U], 1.15. The result for CUCUCGGUAGCCAAGUUGGUAUAAGGCGCAAGACUUUAAUUUAUCACUACGAAAUCUUGAGAUCGGGCGUUCGACUCGCCCCGGGGAUAUUUUUUCCUCGAGCAA [U21A C83G G88U] reads not above 0.026. Take CUCUCGGUAGCCAAGUUGGUCUAAGGCGCAAGACUUUAAUUUAUCACUACGAAAUUUUGAGAUCGGGCGUUCGACUCGCCCCCGGGAGAUUUUUUCCUCGAGCAA [U21C C56U]: the nonsense suppression came out at 0.174. In the case of CUCUCGGUAGCCAAGUUGGGUUAAGGCGCAAGACUUUAAUUUAUCACUACGAAAUCUUGAGAUCGGGCGUGCGACUCGCCCCCGGGAGAUUUUUUCCUCGAGCAA [U20G U71G], the nonsense suppression is not above 0.026. Consider CUCUCGGUAGCCAAGUUGGUAUAAGGCGCAAGACUUUAAUUUAUCACUACGAAAUCUUGAGAUCGGGCGUUCGACUCCCCCCCGGGAGAUUUUUUCCUCGAGCAA [U21A G78C], for which the nonsense suppression was 0.0372. The result for CUCUCGGUAGCCAAGUUGGUCUAAGGCGCGGGACUUUAAUUUAUCACUACGAAAUCUUGAGACCGGGCGUUCGACUCGCCCCCGGGAGAUUUUUUCCUCGAGCAA [U21C A30G A31G U63C] reads not above 0.026. CUCUCGGUAGCCAAGUUGGUCUAAGGCGCAAGACUUUAAUUUAUCACUACGAAUUCCUAAGAUCGGGCGUUCGACUCGCCCCCGGGAGGUUUUUUCCUCGAGCAA [U21C A54U U57C G59A A89G]: the nonsense suppression is not above 0.026. In the case of CUCUCGGUAGCCAAGUUGGUCUAAGGUGCAAGACUUUAAUUUAUCACUACGAAAUCUUGAGAUCGGGCGUUCGACUCGCCCCCGGGAGAUUUUUUCCUCGAGCAA [U21C C27U] it was 0.154. Turning to CUCUCGGUAGCCAAGUUGGUAUAAGGCGCAAGACUUUAAUUUAUCACUACGAAAUCUUGAGAUCGGGCGUUCGAAUCGCCCCCGGGAGAUUUUUUCCUCGAGCAA [U21A C75A], the nonsense suppression worked out at 0.947. CUCUCGGUAGCCAAGUUGGUCUAAGGCGUAAGACUUUAAUUUAUCACUACGAAAUCUUGAUAUCGGGCGUUCGACUCGCCCCCGGGAGAUUUUUUCCUCGAGCAA [U21C C29U G61U]: the nonsense suppression turned out to be 0.518. The result for CUCUCGGUAGCCAAGUUGGUCUAAGGCGCAAGACUUUAAUUUAUCACUACGAAAUCUUGAGGUCGGGCGUUCGACUCGCCCCCGGGAGAUUUUUUCCUCGAGCAA [U21C A62G] reads 0.0282; that for CUCUCGGUAGCCAAGUUGGUAUAAGGCGCAAGACUUUAAUUUAUCACUACGAAACCGUGAGAUCGGGCGUUCGACUCGCCCCCGGGAGAUUUUUUCCUCGAGCAA [U21A U55C U57G], not above 0.026.
